Experimental data reported in ChEMBL document CHEMBL5303300, “EUbOPEN Chemogenomics Library - Multiplex” (2023).
Values joined by “and” are separate entries in the source; they are usually repeats but may differ in a detail not shown here. Identical values can stand only once.

Tests used:
Format in all cases: toxicity, cell-based
[1] = tested on: Fibroblast; test: Multiplex assay against human fibroblast; details: number of replicates 2
Method in brief: (§1)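 Values for tubulin, mitochondrial-mass and membrane-permeability phenotypes are per cents of cells with healthy nuclei. These cells were identified by CellPathfinder machine-learning gating of live cells that had been stained at seeding with Hoechst33342, BioTracker Green Microtubule Cytoskeleton Dye, MitoTracker Red and Annexin V Alexa Fluor 680 and imaged on a CQ1 microscope at 37°C and 5% CO2 after compound addition. The gating first set Hoechst high-intensity objects apart from normal cells, then split normal cells into healthy, pyknosed or fragmented nuclei, and pyknosed cells into mitotic or apoptotic.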

[2] = tested on: HEK-293T; test: Multiplex assay against HEK293T; details: human, number of replicates 2; method in brief: as §1
[3] = tested on: U2OS; test: Multiplex assay against U2OS; details: human, number of replicates 2; method in brief: as §1
[4] = 12 h, 1 µM, compound concentration 1 uM
[5] = 12 h, 10 µM, compound concentration 10 uM
[6] = 24 h, 1 µM, compound concentration 1 uM
[7] = 24 h, 10 µM, compound concentration 10 uM
[8] = 48 h, 1 µM, compound concentration 1 uM
[9] = 48 h, 10 µM, compound concentration 10 uM

Cc1cccc(S(=O)(=O)N(C)[C@H](C)CCN2CCC(C)CC2)c1.Cl
Population Apoptotic (%) [1, 4]: 34% and 44%
Population Fragmented Nuclei (%) [1, 4]: 11% and 9%
Population Healthy Nuclei (%) [1, 4]: 67% and 73%
Population Hoechst High Intensity Objects (%) [1, 4]: 0%
Population Membrane Permeable-Phenotype (%) [1, 4]: 8% and 4%
Population Mitochondria Different-Phenotype (%) [1, 4]: 1% and 3%
Population Mitotic Cells (%) [1, 4]: 65% and 55%
Population Normal (%) [1, 4]: 100%
Population Pyknosed Nuclei (%) [1, 4]: 20% and 17%
Population Tubulin-Different-Phenotype (%) [1, 4]: 16% and 10%
Total Cell Count [1, 4]: 140 and 163
Population Apoptotic (%) [1, 5]: 42% and 46%
Population Fragmented Nuclei (%) [1, 5]: 16% and 8%
Population Healthy Nuclei (%) [1, 5]: 70% and 80%
Population Hoechst High Intensity Objects (%) [1, 5]: 0%
Population Membrane Permeable-Phenotype (%) [1, 5]: 6% and 4%
Population Mitochondria Different-Phenotype (%) [1, 5]: 2% and 1%
Population Mitotic Cells (%) [1, 5]: 57% and 53%
Population Normal (%) [1, 5]: 100%
Population Pyknosed Nuclei (%) [1, 5]: 13% and 10%
Population Tubulin-Different-Phenotype (%) [1, 5]: 35% and 13%
Total Cell Count [1, 5]: 187 and 145
Population Apoptotic (%) [1, 6]: 50% and 54%
Population Fragmented Nuclei (%) [1, 6]: 16% and 13%
Population Healthy Nuclei (%) [1, 6]: 61% and 71%
Population Hoechst High Intensity Objects (%) [1, 6]: 1% and 0%
Population Membrane Permeable-Phenotype (%) [1, 6]: 8% and 2%
Population Mitochondria Different-Phenotype (%) [1, 6]: 1% and 0%
Population Mitotic Cells (%) [1, 6]: 50% and 45%
Population Normal (%) [1, 6]: 98% and 100%
Population Pyknosed Nuclei (%) [1, 6]: 22% and 15%
Population Tubulin-Different-Phenotype (%) [1, 6]: 14% and 9%
Total Cell Count [1, 6]: 144 and 156
Population Apoptotic (%) [1, 7]: 50% and 53%
Population Fragmented Nuclei (%) [1, 7]: 13% and 9%
Population Healthy Nuclei (%) [1, 7]: 76% and 81%
Population Hoechst High Intensity Objects (%) [1, 7]: 0%
Population Membrane Permeable-Phenotype (%) [1, 7]: 6% and 1%
Population Mitochondria Different-Phenotype (%) [1, 7]: 2% and 0%
Population Mitotic Cells (%) [1, 7]: 50% and 46%
Population Normal (%) [1, 7]: 100%
Population Pyknosed Nuclei (%) [1, 7]: 10% and 9%
Total Cell Count [1, 7]: 177 and 144
Population Apoptotic (%) [1, 8]: 58% and 73%
Population Fragmented Nuclei (%) [1, 8]: 15%
Population Healthy Nuclei (%) [1, 8]: 63% and 72%
Population Hoechst High Intensity Objects (%) [1, 8]: 0%
Population Membrane Permeable-Phenotype (%) [1, 8]: 4% and 1%
Population Mitochondria Different-Phenotype (%) [1, 8]: 2% and 0%
Population Mitotic Cells (%) [1, 8]: 41% and 26%
Population Normal (%) [1, 8]: 100%
Population Pyknosed Nuclei (%) [1, 8]: 20% and 11%
Total Cell Count [1, 8]: 139 and 160
Population Apoptotic (%) [1, 9]: 54% and 72%
Population Fragmented Nuclei (%) [1, 9]: 20% and 11%
Population Healthy Nuclei (%) [1, 9]: 74% and 81%
Population Hoechst High Intensity Objects (%) [1, 9]: 0%
Population Membrane Permeable-Phenotype (%) [1, 9]: 2%
Population Mitochondria Different-Phenotype (%) [1, 9]: 0%
Population Mitotic Cells (%) [1, 9]: 45% and 27%
Population Normal (%) [1, 9]: 100%
Population Pyknosed Nuclei (%) [1, 9]: 5% and 7%
Total Cell Count [1, 9]: 185 and 152
Population Apoptotic (%) [2, 4]: 51% and 50%
Population Fragmented Nuclei (%) [2, 4]: 4% and 1%
Population Healthy Nuclei (%) [2, 4]: 81% and 80%
Population Hoechst High Intensity Objects (%) [2, 4]: 5% and 6%
Population Membrane Permeable-Phenotype (%) [2, 4]: 4% and 6%
Population Mitochondria Different-Phenotype (%) [2, 4]: 16%
Population Mitotic Cells (%) [2, 4]: 48% and 50%
Population Normal (%) [2, 4]: 94% and 93%
Population Pyknosed Nuclei (%) [2, 4]: 13% and 17%
Population Tubulin-Different-Phenotype (%) [2, 4]: 61% and 51%
Total Cell Count [2, 4]: 635 and 449
Population Apoptotic (%) [2, 5]: 52% and 62%
Population Fragmented Nuclei (%) [2, 5]: 4% and 3%
Population Healthy Nuclei (%) [2, 5]: 81% and 74%
Population Hoechst High Intensity Objects (%) [2, 5]: 7% and 9%
Population Membrane Permeable-Phenotype (%) [2, 5]: 3% and 4%
Population Mitochondria Different-Phenotype (%) [2, 5]: 24% and 29%
Population Mitotic Cells (%) [2, 5]: 47% and 37%
Population Normal (%) [2, 5]: 92% and 90%
Population Pyknosed Nuclei (%) [2, 5]: 14% and 22%
Population Tubulin-Different-Phenotype (%) [2, 5]: 70% and 65%
Total Cell Count [2, 5]: 550 and 400
Population Apoptotic (%) [2, 6]: 45% and 63%
Population Fragmented Nuclei (%) [2, 6]: 6% and 2%
Population Healthy Nuclei (%) [2, 6]: 85% and 82%
Population Hoechst High Intensity Objects (%) [2, 6]: 6% and 9%
Population Membrane Permeable-Phenotype (%) [2, 6]: 4%
Population Mitochondria Different-Phenotype (%) [2, 6]: 7% and 10%
Population Mitotic Cells (%) [2, 6]: 54% and 36%
Population Normal (%) [2, 6]: 93% and 90%
Population Pyknosed Nuclei (%) [2, 6]: 8% and 15%
Population Tubulin-Different-Phenotype (%) [2, 6]: 36% and 37%
Total Cell Count [2, 6]: 943 and 563
Population Apoptotic (%) [2, 7]: 64% and 54%
Population Fragmented Nuclei (%) [2, 7]: 4% and 3%
Population Healthy Nuclei (%) [2, 7]: 79% and 83%
Population Hoechst High Intensity Objects (%) [2, 7]: 9% and 6%
Population Membrane Permeable-Phenotype (%) [2, 7]: 4% and 3%
Population Mitochondria Different-Phenotype (%) [2, 7]: 15% and 9%
Population Mitotic Cells (%) [2, 7]: 35% and 45%
Population Normal (%) [2, 7]: 90% and 93%
Population Pyknosed Nuclei (%) [2, 7]: 16% and 12%
Population Tubulin-Different-Phenotype (%) [2, 7]: 50% and 49%
Total Cell Count [2, 7]: 552 and 801
Population Apoptotic (%) [2, 8]: 15% and 36%
Population Fragmented Nuclei (%) [2, 8]: 10% and 7%
Population Healthy Nuclei (%) [2, 8]: 84% and 86%
Population Hoechst High Intensity Objects (%) [2, 8]: 8% and 6%
Population Membrane Permeable-Phenotype (%) [2, 8]: 5% and 3%
Population Mitochondria Different-Phenotype (%) [2, 8]: 0% and 3%
Population Mitotic Cells (%) [2, 8]: 85% and 63%
Population Normal (%) [2, 8]: 91% and 93%
Population Pyknosed Nuclei (%) [2, 8]: 4% and 5%
Population Tubulin-Different-Phenotype (%) [2, 8]: 16% and 20%
Total Cell Count [2, 8]: 2361 and 1220
Population Apoptotic (%) [2, 9]: 39% and 41%
Population Fragmented Nuclei (%) [2, 9]: 11% and 10%
Population Healthy Nuclei (%) [2, 9]: 83%
Population Hoechst High Intensity Objects (%) [2, 9]: 9% and 8%
Population Membrane Permeable-Phenotype (%) [2, 9]: 7%
Population Mitochondria Different-Phenotype (%) [2, 9]: 1% and 3%
Population Mitotic Cells (%) [2, 9]: 60% and 58%
Population Normal (%) [2, 9]: 90% and 91%
Population Pyknosed Nuclei (%) [2, 9]: 5%
Population Tubulin-Different-Phenotype (%) [2, 9]: 27%
Total Cell Count [2, 9]: 1730 and 1106
Population Apoptotic (%) [3, 4]: 72% and 100%
Population Fragmented Nuclei (%) [3, 4]: 5% and 14%
Population Healthy Nuclei (%) [3, 4]: 84% and 82%
Population Hoechst High Intensity Objects (%) [3, 4]: 0%
Population Membrane Permeable-Phenotype (%) [3, 4]: 0%
Population Mitochondria Different-Phenotype (%) [3, 4]: 0%
Population Normal (%) [3, 4]: 100%
Population Pyknosed Nuclei (%) [3, 4]: 10% and 2%
Population Apoptotic (%) [3, 5]: 50%
Population Healthy Nuclei (%) [3, 5]: 53% and 89%
Population Hoechst High Intensity Objects (%) [3, 5]: 0%
Population Membrane Permeable-Phenotype (%) [3, 5]: 0%
Population Mitochondria Different-Phenotype (%) [3, 5]: 0% and 1%
Population Mitotic Cells (%) [3, 5]: 50%
Population Normal (%) [3, 5]: 100%
Population Tubulin-Different-Phenotype (%) [3, 5]: 42% and 46%
Population Apoptotic (%) [3, 6]: 41% and 14%
Population Fragmented Nuclei (%) [3, 6]: 4% and 10%
Population Healthy Nuclei (%) [3, 6]: 83% and 71%
Population Hoechst High Intensity Objects (%) [3, 6]: 0%
Population Membrane Permeable-Phenotype (%) [3, 6]: 1% and 0%
Population Mitochondria Different-Phenotype (%) [3, 6]: 0%
Population Mitotic Cells (%) [3, 6]: 58% and 85%
Population Normal (%) [3, 6]: 100%
Population Pyknosed Nuclei (%) [3, 6]: 11% and 17%
Population Apoptotic (%) [3, 7]: 80% and 54%
Population Healthy Nuclei (%) [3, 7]: 54% and 91%
Population Hoechst High Intensity Objects (%) [3, 7]: 0%
Population Membrane Permeable-Phenotype (%) [3, 7]: 0% and 2%
Population Mitochondria Different-Phenotype (%) [3, 7]: 0% and 1%
Population Mitotic Cells (%) [3, 7]: 20% and 45%
Population Normal (%) [3, 7]: 100%
Population Tubulin-Different-Phenotype (%) [3, 7]: 58% and 56%
Population Apoptotic (%) [3, 8]: 59% and 46%
Population Fragmented Nuclei (%) [3, 8]: 2% and 12%
Population Healthy Nuclei (%) [3, 8]: 89% and 68%
Population Hoechst High Intensity Objects (%) [3, 8]: 0%
Population Membrane Permeable-Phenotype (%) [3, 8]: 2% and 0%
Population Mitochondria Different-Phenotype (%) [3, 8]: 0%
Population Mitotic Cells (%) [3, 8]: 40% and 53%
Population Normal (%) [3, 8]: 100%
Population Pyknosed Nuclei (%) [3, 8]: 8% and 18%
Population Tubulin-Different-Phenotype (%) [3, 8]: 86% and 42%
Population Apoptotic (%) [3, 9]: 30% and 62%
Population Healthy Nuclei (%) [3, 9]: 92% and 51%
Population Hoechst High Intensity Objects (%) [3, 9]: 0%
Population Mitochondria Different-Phenotype (%) [3, 9]: 0%
Population Mitotic Cells (%) [3, 9]: 69% and 37%
Population Normal (%) [3, 9]: 99% and 100%
Population Tubulin-Different-Phenotype (%) [3, 9]: 62% and 46%
